How the values were obtained:
[1] = system: Cavia porcellus; test: Histamine induced lethality, at 60-min pretreatment time when 3 mg/kg compound was administered perorally in guinea pigs; assay type: functional; details: route oral
[2] = system: Cavia porcellus; test: Histamine induced lethality, at 60-min pretreatment time when 1 mg/kg compound was administered perorally in guinea pigs; assay type: functional; details: route oral
[3] = system: Cavia porcellus; test: Histamine induced lethality, at 30-min pretreatment time when 30 mg/kg compound was administered intra peritoneally in guinea pigs; assay type: functional
[4] = system: Cavia porcellus; test: Histamine induced lethality, at 60-min pretreatment time when 0.3 mg/kg compound was administered perorally in guinea pigs; assay type: functional; details: route oral
[5] = target: Histamine H1 receptor (Cavia porcellus) (UniProt P31389); test: Histamine induced lethality, at 30-min pretreatment time of 3 mg/kg i.p. in guinea pigs.; assay type: functional, organism-based; set-up: dose 3 mg/kg; details: at 3 mg/kg
Chain of Histamine H1 receptor (Cavia porcellus) (P31389 whole entry): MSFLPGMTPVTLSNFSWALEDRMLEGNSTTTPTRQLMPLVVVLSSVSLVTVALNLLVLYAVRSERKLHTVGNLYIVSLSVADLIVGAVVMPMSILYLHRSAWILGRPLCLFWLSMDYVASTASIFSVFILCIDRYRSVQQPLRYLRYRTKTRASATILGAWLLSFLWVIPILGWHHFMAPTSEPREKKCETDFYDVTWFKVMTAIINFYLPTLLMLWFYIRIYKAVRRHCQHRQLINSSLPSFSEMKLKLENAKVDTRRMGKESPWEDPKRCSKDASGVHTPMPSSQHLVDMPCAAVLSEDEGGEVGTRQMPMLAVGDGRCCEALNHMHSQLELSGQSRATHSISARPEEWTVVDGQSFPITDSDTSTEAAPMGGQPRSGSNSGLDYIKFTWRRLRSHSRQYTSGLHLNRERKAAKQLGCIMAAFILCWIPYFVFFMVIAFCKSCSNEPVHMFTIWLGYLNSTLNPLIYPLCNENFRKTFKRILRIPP

[6] = system: Cavia porcellus; test: Histamine induced lethality, at 60-min pretreatment time when 30 mg/kg compound was administered perorally in guinea pigs; assay type: functional; details: route oral
[7] = target: Histamine H1 receptor (Cavia porcellus) (UniProt P31389); test: Histamine induced lethality, at 60-min pretreatment time of 0.1 mg/kg p.o. in guinea pigs.; assay type: functional, organism-based; set-up: dose 0.1 mg/kg; details: at 0.1 mg/kg
[8] = species on record: Cavia porcellus; test: Effective dose that protects guinea pigs against histamine induced lethality at 6 hours pretreatment time; assay type: functional
How it was run: (§1)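 Survival at 24 h after challenge was scored as protection. Groups of 5–10 animals per treatment; ED50 was calculated by the Litchfield–Wilcoxon method or by computer probit analysis.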

[9] = species on record: Cavia porcellus; test: Effective dose that protects guinea pigs against histamine induced lethality, at 1 hour pretreatment time; assay type: functional; how it was run: as §1
[10] = system: Felis catus; test: The compound dose required for 50% block of H1 histamine activity, when administarted intra venously in cats; assay type: functional
How it was run: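 Cats given test compound iv (0.001-20 mg/kg), with blood pressure recorded continuously. Histamine 0.5 μg/kg iv was given to induce hypotension, before and 5, 10 and 20 min after each dose. The antihistaminic dose was the one inhibiting the histamine response by >50%. Values are mean ± SD over the number of experiments per compound.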

[11] = system: Felis catus; test: The compound dose required to elicit marked cortical slowing and spindling, when administarted intra venously in cats; assay type: functional
How it was run: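 Cats given test compound iv (0.001-20 mg/kg), with spontaneous EEG inspected after each dose for cortical slowing, synchrony and spindle-type activity. The sedative dose was the one producing marked slowing and spindling (synchrony). Values are mean ± SD over the number of experiments per compound.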

Structure (SMILES): CN(C)CCC1CN(C)C(=S)c2cc(N)ccc2O1 (stereo unspecified)
- survival at 3 mg/kg [1]: 100%
- survival at 1 mg/kg [2]: 0%

Structure (SMILES): CN(C)CCC1CN(Cc2ccccc2)C(=S)c2cccnc2O1 (stereo unspecified)
- survival at 3 mg/kg [1]: 100%
- survival at 1 mg/kg [2]: 0%

Structure (SMILES): CN(C)CCC1CNC(=O)c2cccnc2O1 (stereo unspecified)
- survival at 3 mg/kg [1]: 67%
- survival at 1 mg/kg [2]: 0%

Structure (SMILES): CN(C)CCCOc1ncccc1C(=S)N(C)C
- survival at 30 mg/kg [3]: 0%

Structure (SMILES): CN(CCC1CN(C)C(=S)c2cccnc2O1)Cc1ccc(C(C)(C)C)cc1 (stereo unspecified)
- survival at 3 mg/kg [1]: 100%
- survival at 0.3 mg/kg [4]: 0%
- survival at 1 mg/kg [2]: 40%

Structure (SMILES): CN1CC(CC[N+](C)(C)C)Oc2ncccc2C1=S (stereo unspecified)
- Survival [5]: 0%
- survival at 30 mg/kg [3]: 100%

Structure (SMILES): CN(C)CCC1CN(C)C(=S)c2cc(C(F)(F)F)ccc2O1 (stereo unspecified)
- survival at 3 mg/kg [1]: 33%
- survival at 30 mg/kg [6]: 100%

Structure (SMILES): CCCCN(CCCC)CCC1CN(C)C(=S)c2cccnc2O1 (stereo unspecified)
- Survival [5]: 33%
- survival at 30 mg/kg [3]: 100%

Structure (SMILES): Cc1nc2c(cc1Cl)C(=S)N(C)CC(CCN(C)C)O2 (stereo unspecified)
- survival at 0.3 mg/kg [4]: 67%
- Survival [7]: 67%

Structure (SMILES): CN(C)CCC1CN(C)C(=S)c2cc(Br)cnc2O1 (stereo unspecified)
- ED50 [8]: 2 mg/kg
- ED50 [9]: 0.05 mg/kg
- Survival [7]: 100%

Structure (SMILES): CN(CCC1CN(C)C(=S)c2cc(Cl)cnc2O1)Cc1ccccc1 (stereo unspecified)
- survival at 3 mg/kg [1]: 100%
- survival at 0.3 mg/kg [4]: 60%
- ED50 [9]: 0.9 mg/kg

Structure (SMILES): CC(CN(C)C)C1CN(C)C(=O)c2cccnc2O1 (stereo unspecified)
- Survival [5]: 0%
- survival at 30 mg/kg [3]: 67%

Structure (SMILES): S=C1c2ccccc2OC(CCN2CCOCC2)CN1Cc1ccccc1 (stereo unspecified)
- survival at 30 mg/kg [3]: 0%

Structure (SMILES): Cc1nc2c(cc1Cl)C(=S)N(C)CC(CCN1CCC1)O2 (stereo unspecified)
- survival at 0.3 mg/kg [4]: 67%
- Survival [7]: 67%

Structure (SMILES): CN(C)CCC1CN(C)C(=O)c2cnc3ccccc3c2O1 (stereo unspecified)
- survival at 30 mg/kg [3]: 33%

Structure (SMILES): CCOC(=O)N1CCC(=C2c3ccc(Cl)cc3CCc3cccnc32)CC1 [LORATADINE]
- Dose [10]: 0.43 mg/kg
- Dose [11]: 20 mg/kg

Structure (SMILES): COc1ccc(CCN2CCC(Nc3nc4ccccc4n3Cc3ccc(F)cc3)CC2)cc1 [ASTEMIZOLE]
- Dose [10]: 0.43 mg/kg
- Dose [11]: 8 mg/kg

Structure (SMILES): CN(C)CCC1CN(C)C(=S)c2cc(F)ccc2O1 (stereo unspecified)
- survival at 3 mg/kg [1]: 100%
- survival at 0.3 mg/kg [4]: 0%
- survival at 1 mg/kg [2]: 20%

Structure (SMILES): CN(C)CCC1CN(C)C(=S)c2ccc(Cl)cc2O1 (stereo unspecified)
- survival at 3 mg/kg [1]: 100%
- survival at 30 mg/kg [6]: 100%
- survival at 0.3 mg/kg [4]: 0%
- survival at 1 mg/kg [2]: 0%

Structure (SMILES): CN(C)CCOC(c1ccccc1)c1ccccc1 [DIPHENHYDRAMINE]
- Dose [10]: 0.75 mg/kg
- Dose [11]: 0.6 mg/kg
- survival at 3 mg/kg [1]: 67%
- survival at 1 mg/kg [2]: 33%
- ED50 [8]: 38 mg/kg
- ED50 [9]: 2.8 mg/kg

Structure (SMILES): CN(C)CCC1CN(C)C(=S)c2cc(Br)ccc2O1 (stereo unspecified)
- survival at 3 mg/kg [1]: 67%
- survival at 30 mg/kg [6]: 100%
- survival at 1 mg/kg [2]: 0%

Structure (SMILES): CNCCC1CN(C)C(=S)c2cccnc2O1 (stereo unspecified)
- Dose [11]: >20 mg/kg
- survival at 3 mg/kg [1]: 0%
- survival at 30 mg/kg [6]: 100%

Structure (SMILES): CN(C)CCC1CN(C)C(=S)c2cc3ccccc3nc2O1 (stereo unspecified)
- survival at 0.3 mg/kg [4]: 100%
- ED50 [8]: 2.9 mg/kg
- ED50 [9]: 0.1 mg/kg
- Survival [7]: 67%

Structure (SMILES): CN(C)CCC1CN(C)C(=S)c2cc(Cl)ccc2O1 (stereo unspecified)
- Dose [11]: 10 mg/kg
- survival at 3 mg/kg [1]: 100%
- survival at 1 mg/kg [2]: 33%

Structure (SMILES): CN(CCC1CN(C)C(=S)c2cccnc2O1)Cc1ccccc1 (stereo unspecified)
- survival at 3 mg/kg [1]: 100%
- survival at 1 mg/kg [2]: 0%

Structure (SMILES): O=C1c2ccccc2OC(CCN2CCOCC2)CN1Cc1ccccc1 (stereo unspecified)
- survival at 30 mg/kg [3]: 0%

Structure (SMILES): CN(C)CCCC1CN(C)C(=O)c2cccnc2O1 (stereo unspecified)
- Survival [5]: 0%
- survival at 30 mg/kg [3]: 100%

Structure (SMILES): CC(CN(C)C)C1CN(C)C(=S)c2cccnc2O1 (stereo unspecified)
- Survival [5]: 0%
- survival at 30 mg/kg [3]: 100%

Structure (SMILES): CN1CC(CCN2CCCCC2)Oc2ncccc2C1=S (stereo unspecified)
- Survival [5]: 0%
- survival at 30 mg/kg [3]: 100%

Structure (SMILES): CN(C)CCC1CN(C)C(=O)c2cnc3cc(C(F)(F)F)ccc3c2O1 (stereo unspecified)
- Survival [5]: 0%
- survival at 30 mg/kg [3]: 100%

Structure (SMILES): CN(C)CCC1CN(C)C(=O)c2c(Cl)cncc2O1 (stereo unspecified)
- survival at 30 mg/kg [3]: 0%

Structure (SMILES): CN(C)CC1CN(C)C(=O)c2cccnc2O1 (stereo unspecified)
- survival at 30 mg/kg [3]: 0%

Structure (SMILES): CN(C)CCC1CN(C)C(=O)c2cc(Cl)ccc2O1 (stereo unspecified)
- survival at 3 mg/kg [1]: 40%
- survival at 0.3 mg/kg [4]: 0%
- survival at 1 mg/kg [2]: 33%

Structure (SMILES): CN(C)CCC1CN(C)C(=O)c2cc(Cl)cnc2O1 (stereo unspecified)
- survival at 0.3 mg/kg [4]: 33%
- survival at 1 mg/kg [2]: 100%
- ED50 [8]: 28 mg/kg
- ED50 [9]: 0.3 mg/kg

Structure (SMILES): CN1CC(CCN2CCOCC2)Oc2ccccc2C1=S (stereo unspecified)
- survival at 30 mg/kg [3]: 50%

Structure (SMILES): CN1CC(CCN(Cc2ccccc2)Cc2ccccc2)Oc2ncccc2C1=S (stereo unspecified)
- survival at 30 mg/kg [3]: 0%

Structure (SMILES): CN1CCN(CCC2CN(C)C(=S)c3cccnc3O2)CC1 (stereo unspecified)
- Survival [5]: 0%
- survival at 30 mg/kg [3]: 100%

Structure (SMILES): CN1CC(CCn2ccnc2)Oc2ncccc2C1=S (stereo unspecified)
- Survival [5]: 0%
- survival at 30 mg/kg [3]: 100%
